Series [1] can be described thus: Thiol reactivity of compound with mercaptoethanol measured after 24 hrs by 1H-NMR analysis. The format is physicochemical.
A further series relates to MOLT-4. The series is described as follows: Cytotoxicity against human MOLT-4 cells assessed as reduction in cell viability measured after 24 hrs by CCK-8 assay. It is filed as functional, cell-based. The following applies: MOLT-4, 24 h. The gist of the method: (§1)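 Cells were grown in RPMI-1640 or high-glucose DMEM with 10% FBS at 37 °C, 5% CO2, and seeded at 3 × 10^4 cells/well. Exposure was 24 h across serial concentrations (0−1000 μM in the screen). […] Three independent experiments, mean ± SEM.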

The target in series [2] is T1, Glycogen synthase kinase-3 beta (Homo sapiens, UniProt P49841). The series is described as follows: Inhibition of recombinant human GSK-3beta using GS-2 peptide as substrate incubated for 30 mins in presence of ATP by kinase-glo luminescence assay. Background: In Kinase-Glo more light means more ATP remaining.
Target sequence in this assay (P49841 whole entry): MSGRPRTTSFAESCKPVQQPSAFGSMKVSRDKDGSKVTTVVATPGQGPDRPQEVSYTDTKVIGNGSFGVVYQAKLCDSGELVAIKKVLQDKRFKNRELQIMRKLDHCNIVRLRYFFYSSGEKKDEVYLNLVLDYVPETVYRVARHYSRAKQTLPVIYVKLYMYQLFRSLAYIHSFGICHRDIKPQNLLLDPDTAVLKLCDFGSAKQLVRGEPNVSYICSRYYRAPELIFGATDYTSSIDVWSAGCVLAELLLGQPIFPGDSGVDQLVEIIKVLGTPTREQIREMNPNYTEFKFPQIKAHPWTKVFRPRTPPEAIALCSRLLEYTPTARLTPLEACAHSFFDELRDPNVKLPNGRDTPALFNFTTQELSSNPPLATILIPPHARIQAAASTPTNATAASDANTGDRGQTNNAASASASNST
In another series the test system is Raji. The series is described as follows: Cytotoxicity against human Raji cells assessed as reduction in cell viability measured after 24 hrs by CCK-8 assay. It is filed as functional, cell-based. In a few lines: as §1
For series [3], the target named is Vascular endothelial growth factor receptor 2 (Homo sapiens) (UniProt P35968). The series is described as follows: Inhibition of KDR (unknown origin) at 100 uM incubated for 60 mins by ELISA relative to control. The gist of the method: (§2)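 Tyrosine kinase ELISA on plates precoated with poly(Glu,Tyr) 4:1 substrate. Reaction used 10 μM ATP in buffer (50 mM HEPES pH 7.4, 50 mM MgCl2, 0.5 mM MnCl2, 0.2 mM Na3VO4, 1 mM DTT) with compound in 1% DMSO. Purified kinase started the reaction, 60 min at 37 °C. Detection by anti-phosphotyrosine PY99 then HRP anti-mouse IgG with o-phenylenediamine/H2O2. Read at 490 nm; inhibition = [1 − A490/A490 control] × 100%.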
Vascular endothelial growth factor receptor 2 (Homo sapiens), sequence (P35968 whole entry): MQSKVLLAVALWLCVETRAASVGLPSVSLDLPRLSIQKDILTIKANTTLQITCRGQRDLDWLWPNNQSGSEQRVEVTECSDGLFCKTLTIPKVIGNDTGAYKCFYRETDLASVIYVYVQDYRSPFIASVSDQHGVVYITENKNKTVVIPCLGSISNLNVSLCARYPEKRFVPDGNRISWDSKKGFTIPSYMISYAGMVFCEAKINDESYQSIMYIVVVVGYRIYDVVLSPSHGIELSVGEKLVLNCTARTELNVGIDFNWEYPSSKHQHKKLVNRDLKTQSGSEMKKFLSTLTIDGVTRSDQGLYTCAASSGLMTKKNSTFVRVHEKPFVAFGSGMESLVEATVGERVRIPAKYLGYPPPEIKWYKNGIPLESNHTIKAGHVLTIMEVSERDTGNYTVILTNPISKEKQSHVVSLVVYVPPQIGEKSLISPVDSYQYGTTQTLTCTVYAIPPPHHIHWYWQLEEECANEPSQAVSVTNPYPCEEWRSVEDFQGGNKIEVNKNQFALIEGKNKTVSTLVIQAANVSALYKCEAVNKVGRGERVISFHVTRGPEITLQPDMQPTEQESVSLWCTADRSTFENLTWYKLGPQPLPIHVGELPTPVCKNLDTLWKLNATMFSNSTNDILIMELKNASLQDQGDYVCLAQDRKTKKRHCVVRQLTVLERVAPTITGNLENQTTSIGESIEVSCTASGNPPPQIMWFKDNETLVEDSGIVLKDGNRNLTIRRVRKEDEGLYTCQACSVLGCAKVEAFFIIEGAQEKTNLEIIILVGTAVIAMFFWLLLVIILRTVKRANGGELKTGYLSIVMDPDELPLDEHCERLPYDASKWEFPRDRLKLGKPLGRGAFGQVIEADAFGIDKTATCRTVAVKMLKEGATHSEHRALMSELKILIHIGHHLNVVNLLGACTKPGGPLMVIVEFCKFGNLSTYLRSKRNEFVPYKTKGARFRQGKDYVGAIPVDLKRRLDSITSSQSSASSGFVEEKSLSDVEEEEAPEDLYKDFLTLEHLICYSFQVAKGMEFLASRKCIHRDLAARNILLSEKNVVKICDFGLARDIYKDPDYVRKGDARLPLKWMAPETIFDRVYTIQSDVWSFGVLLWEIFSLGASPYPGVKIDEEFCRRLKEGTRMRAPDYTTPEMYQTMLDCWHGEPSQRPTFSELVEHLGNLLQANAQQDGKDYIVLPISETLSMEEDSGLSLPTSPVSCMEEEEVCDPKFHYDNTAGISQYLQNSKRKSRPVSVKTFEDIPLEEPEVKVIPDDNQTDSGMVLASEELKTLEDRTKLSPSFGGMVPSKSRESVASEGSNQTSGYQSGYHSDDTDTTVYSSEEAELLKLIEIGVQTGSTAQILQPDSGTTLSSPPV
(In general: ELISA stands for enzyme-linked immunosorbent assay.)

In series [4] the target is Mast/stem cell growth factor receptor Kit (Homo sapiens) (UniProt P10721). The series is described as follows: Inhibition of c-Kit (unknown origin) at 100 uM incubated for 60 mins by ELISA relative to control. The gist of the method: as §2
Another series has as its system HL-60. The series is described as follows: Cytotoxicity against human HL-60 cells assessed as reduction in cell viability measured after 24 hrs by CCK-8 assay. It is filed as functional, cell-based. The following applies: HL-60, 24 h. The gist of the method: as §1
For orientation: Tetrazolium dyes change colour on reduction, which living cells bring about.

Series [5] concerns the target Vascular endothelial growth factor receptor 1 (Homo sapiens) (UniProt P17948). Nature of the series: Inhibition of Flt-1 (unknown origin) at 100 uM incubated for 60 mins by ELISA relative to control. The gist of the method: as §2
Series [6] concerns the target Receptor tyrosine-protein kinase erbB-4 (Homo sapiens) (UniProt Q15303). The series is described as follows: Inhibition of ERBB4 (unknown origin) at 100 uM incubated for 60 min by ELISA relative to control. The gist of the method: as §2
Series [7] has as its target Proto-oncogene tyrosine-protein kinase receptor Ret (Homo sapiens) (UniProt P07949). The series is described as follows: Inhibition of RET (unknown origin) at 100 uM incubated for 60 mins by ELISA relative to control. The gist of the method: as §2
The next series has as its system NB-4. Nature of the series: Cytotoxicity against human NB-4 cells assessed as reduction in cell viability measured after 24 hrs by CCK-8 assay. The following applies: NB-4, 24 h. The format is functional, cell-based. The gist of the method:
as §1

For series [8], the target named is Platelet-derived growth factor receptor beta (Homo sapiens) (UniProt P09619). The series is described as follows: Inhibition of PDGFRbeta (unknown origin) at 100 uM incubated for 60 mins by ELISA relative to control. The gist of the method:
as §2

Series [9] concerns the target T1, Glycogen synthase kinase-3 beta. Nature of the series: Non-competitive inhibition of recombinant human GSK-3beta at 2 to 4 uM using varying concentration of GS-2 as substrate incubated for 10 mins in presence of ATP by double reciprocal plot analysis. The following applies: dose 2-4 µM.
Target sequence in this assay (P49841 whole entry, looked up): as the sequence (P49841 whole entry) above
Series [10] has the same target. The series is described as follows: Non-competitive inhibition of recombinant human GSK-3beta using GS-2 peptide as substrate at 2 to 4 uM incubated for 10 mins in presence of varying levels of ATP by double reciprocal plot analysis. The following applies: dose 2-4 µM.
Target sequence in this assay (P49841 whole entry, looked up): as the sequence (P49841 whole entry) above
Series [11] deals with Fibroblast growth factor receptor 1 (Homo sapiens) (UniProt P11362). The series is described as follows: Inhibition of FGFR1 (unknown origin) at 100 uM incubated for 60 mins by ELISA relative to control. The gist of the method:
as §2

Series [12] has as its target T1, Glycogen synthase kinase-3 beta. Nature of the series: Irreversible inhibition of recombinant human GSK-3beta preincubated for upto 10 mins by double reciprocal plot analysis. The following applies: time min <=10, TDE = time-dependent effect. The gist of the method:
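Irreversibility tested in the Kinase-Glo GSK-3β assay. Inhibitor at 6.25 and 12.5 μM was preincubated with enzyme for 0, 5 or 10 min. Each point is the mean of two separate experiments done in triplicate.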
Target sequence in this assay (P49841 whole entry, looked up): as the sequence (P49841 whole entry) above

Series [13] has as its target Platelet-derived growth factor receptor alpha (Homo sapiens) (UniProt P16234). Nature of the series: Inhibition of PDGFRalpha (unknown origin) at 100 uM incubated for 60 mins by ELISA relative to control. The gist of the method:
as §2

Calls of active or inactive are those of the source. The rule behind the calls is not given here.

Platelet-derived growth factor receptor alpha (Homo sapiens), sequence (P16234 whole entry): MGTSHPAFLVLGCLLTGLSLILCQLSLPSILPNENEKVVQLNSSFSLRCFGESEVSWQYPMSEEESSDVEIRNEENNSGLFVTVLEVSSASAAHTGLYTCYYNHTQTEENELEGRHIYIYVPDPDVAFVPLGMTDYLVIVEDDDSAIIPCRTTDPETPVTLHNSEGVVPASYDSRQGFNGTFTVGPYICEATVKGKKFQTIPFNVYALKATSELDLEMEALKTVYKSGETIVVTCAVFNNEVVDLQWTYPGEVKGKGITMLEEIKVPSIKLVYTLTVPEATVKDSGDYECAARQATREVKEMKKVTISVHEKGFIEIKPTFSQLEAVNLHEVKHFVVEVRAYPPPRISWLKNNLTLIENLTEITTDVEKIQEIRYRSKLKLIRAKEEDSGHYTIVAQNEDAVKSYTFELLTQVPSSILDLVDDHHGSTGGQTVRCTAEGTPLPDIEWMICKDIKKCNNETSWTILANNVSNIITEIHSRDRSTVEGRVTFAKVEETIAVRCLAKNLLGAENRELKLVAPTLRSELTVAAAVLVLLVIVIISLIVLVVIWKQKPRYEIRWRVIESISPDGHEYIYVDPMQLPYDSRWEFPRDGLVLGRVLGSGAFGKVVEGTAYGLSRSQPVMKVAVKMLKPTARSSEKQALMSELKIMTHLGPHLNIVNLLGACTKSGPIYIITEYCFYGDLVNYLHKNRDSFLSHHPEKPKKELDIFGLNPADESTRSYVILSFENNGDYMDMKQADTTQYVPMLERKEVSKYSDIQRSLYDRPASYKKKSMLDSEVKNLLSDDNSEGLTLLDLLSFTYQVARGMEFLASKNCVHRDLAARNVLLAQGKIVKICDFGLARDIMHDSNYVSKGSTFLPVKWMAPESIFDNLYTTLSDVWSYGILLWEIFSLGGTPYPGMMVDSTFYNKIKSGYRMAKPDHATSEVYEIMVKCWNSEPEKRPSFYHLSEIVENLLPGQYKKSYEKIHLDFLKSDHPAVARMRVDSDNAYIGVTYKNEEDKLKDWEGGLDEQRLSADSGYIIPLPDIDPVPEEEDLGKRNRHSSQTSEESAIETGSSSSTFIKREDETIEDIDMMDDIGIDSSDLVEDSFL
Fibroblast growth factor receptor 1 (Homo sapiens), sequence (P11362 22-822 limits assumed): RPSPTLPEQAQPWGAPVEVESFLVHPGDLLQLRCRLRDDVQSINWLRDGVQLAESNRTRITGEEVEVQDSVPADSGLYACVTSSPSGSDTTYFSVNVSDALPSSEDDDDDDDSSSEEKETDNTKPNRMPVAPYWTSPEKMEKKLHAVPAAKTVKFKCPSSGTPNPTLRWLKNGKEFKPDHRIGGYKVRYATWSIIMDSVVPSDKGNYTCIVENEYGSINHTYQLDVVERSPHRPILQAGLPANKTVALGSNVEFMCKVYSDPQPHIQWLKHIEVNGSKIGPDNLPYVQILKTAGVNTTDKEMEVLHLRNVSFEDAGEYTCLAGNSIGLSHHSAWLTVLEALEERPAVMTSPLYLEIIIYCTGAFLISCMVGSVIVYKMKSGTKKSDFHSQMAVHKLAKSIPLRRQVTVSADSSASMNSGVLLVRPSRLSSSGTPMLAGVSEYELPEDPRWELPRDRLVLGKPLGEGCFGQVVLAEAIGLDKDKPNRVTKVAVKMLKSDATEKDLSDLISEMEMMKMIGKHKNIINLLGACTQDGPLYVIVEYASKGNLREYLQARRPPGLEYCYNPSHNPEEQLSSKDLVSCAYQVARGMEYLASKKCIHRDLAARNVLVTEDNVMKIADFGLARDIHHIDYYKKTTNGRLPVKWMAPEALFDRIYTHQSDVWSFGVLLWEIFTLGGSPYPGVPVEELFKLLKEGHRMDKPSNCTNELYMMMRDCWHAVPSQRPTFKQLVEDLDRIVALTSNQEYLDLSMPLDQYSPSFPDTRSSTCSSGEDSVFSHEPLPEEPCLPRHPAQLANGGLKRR
Proto-oncogene tyrosine-protein kinase receptor Ret (Homo sapiens), sequence (P07949 whole entry): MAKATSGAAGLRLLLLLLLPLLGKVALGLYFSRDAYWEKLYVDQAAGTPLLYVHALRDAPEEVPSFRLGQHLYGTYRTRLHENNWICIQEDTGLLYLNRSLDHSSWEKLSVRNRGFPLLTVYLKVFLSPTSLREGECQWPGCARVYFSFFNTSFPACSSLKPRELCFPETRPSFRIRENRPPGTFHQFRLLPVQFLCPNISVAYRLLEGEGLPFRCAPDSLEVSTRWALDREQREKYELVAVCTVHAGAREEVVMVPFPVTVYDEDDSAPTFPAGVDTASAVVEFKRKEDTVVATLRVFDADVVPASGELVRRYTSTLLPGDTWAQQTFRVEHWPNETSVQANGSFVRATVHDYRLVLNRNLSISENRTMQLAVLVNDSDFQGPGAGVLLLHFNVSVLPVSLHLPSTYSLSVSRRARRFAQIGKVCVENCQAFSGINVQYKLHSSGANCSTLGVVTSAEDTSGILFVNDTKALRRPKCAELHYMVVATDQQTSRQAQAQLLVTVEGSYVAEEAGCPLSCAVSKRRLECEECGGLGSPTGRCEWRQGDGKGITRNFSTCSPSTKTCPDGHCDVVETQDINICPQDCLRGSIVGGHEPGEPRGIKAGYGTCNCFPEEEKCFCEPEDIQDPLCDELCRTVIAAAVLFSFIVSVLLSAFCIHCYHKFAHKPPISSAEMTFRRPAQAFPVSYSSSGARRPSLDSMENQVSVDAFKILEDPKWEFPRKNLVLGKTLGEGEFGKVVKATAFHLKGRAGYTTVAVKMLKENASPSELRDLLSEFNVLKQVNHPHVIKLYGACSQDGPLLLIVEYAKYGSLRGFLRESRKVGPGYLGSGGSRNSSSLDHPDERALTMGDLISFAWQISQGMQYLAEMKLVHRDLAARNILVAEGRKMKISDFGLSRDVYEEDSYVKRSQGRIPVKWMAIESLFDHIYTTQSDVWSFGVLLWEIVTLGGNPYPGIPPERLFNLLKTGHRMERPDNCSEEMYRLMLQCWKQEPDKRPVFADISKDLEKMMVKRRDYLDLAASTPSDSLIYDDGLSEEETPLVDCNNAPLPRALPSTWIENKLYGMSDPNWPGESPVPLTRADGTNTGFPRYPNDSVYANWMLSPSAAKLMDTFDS

Turning to `C=CC(=O)N1C(=O)CC(c2ccccc2)Sc2ccccc21` (configuration not stated), the Drug metabolism result in series [1] was “Metabolite_Detected”. For the same compound, the IC50 in the series on MOLT-4 turned out to be 85.9 µM; in series [2], 6.6 µM; in the series with Raji, 74 µM; with HL-60, 97.4 µM; with NB-4 it was 35.5 µM. Also, the inhibition is 0% in [3]; 26.9% in series [4]; 1.7% in [5]; 0% in series [6]; 0% in series [7]; 2.7% in series [8]. The inhibition in [11] is 0%; in [12], “Tde”; in series [13], 6.5%. Further, the inhibition result in series [9] and in series [10] was “Active” each time.

The term IC50 denotes the concentration at which inhibition is half-maximal. One may read the inhibition as how much of the control response was suppressed.

The values are drawn from ChEMBL document CHEMBL5036319, “Discovery of Novel Benzothiazepinones as Irreversible Covalent Glycogen Synthase Kinase 3β Inhibitors for the Treatment of Acute Promyelocytic Leukemia” (J Med Chem, 2021).
